≈ marks a conversion by molar mass, not a printed value. Calls of active or inactive are those of the source. The calls are words filed in the database; no cut-off is given here.
Columns and labels:
Bacillus subtilis [1] = assay: Antibacterial activity against Bacillus subtilis ATCC 6051 after 20 hrs; assay type: functional
How it was run: (§1)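 Broth microdilution MIC: exponential-phase bacteria at 10^5 to 10^6 CFU/ml in Mueller-Hinton broth. Compound serial dilutions made in PBS and mixed 1:1 by volume with the cells, so broth is 50% v/v. Incubated 20 hours at 37°C, and the minimum inhibitory concentration was recorded.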

Escherichia coli [2] = assay: Antibacterial activity against Escherichia coli MG1655 after 20 hrs; assay type: functional; how it was run: as §1
[3] = Toxicity against RBC assessed as hemolytic activity; assay type: cell-based; details: erythrocyte
How it was run: (§2)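 Donor whole blood in heparin/ACD was chilled to 4°C, pelleted at 1000g and washed three times in phosphate/NaCl/HEPES buffer, then resuspended in PBS. Cells were mixed 1:1 with serial dilutions in PBS and held 1 h at 37°C, then spun. Diluted supernatant was read at 540 nm against buffer, with percent lysis set against 1% Triton X-100.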

[4] = Therapeutic index, ratio of MHC for RBC to MIC for Bacillus subtilis ATCC 6051; details: red blood cells (RBC); read-out: TI
How it was run: (§3)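 Ratio of MHC to MIC. MIC: exponential-phase B. subtilis ATC6051 or E. coli MG1655 at 10^5–10^6 CFU/ml in Mueller-Hinton broth, mixed 1:1 with serial dilutions in PBS (50% v/v broth), 20 h at 37°C. MHC: lowest concentration giving ≥2% lysis of washed donor red cells after 1 h at 37°C.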

[5] = Therapeutic index, ratio of MHC for RBC to MIC for Escherichia coli MG1655; details: red blood cells (RBC); read-out: TI; how it was run: as §3
[6] = Toxicity against RBC assessed as hemolytic activity at 2 mM; assay type: cell-based; details: erythrocyte, 2000 µM; how it was run: as §2
Bacillus subtilis [7] = assay: Antibacterial activity against Bacillus subtilis ATCC 6051 at 20 uM after 4 hrs; assay type: functional, organism-based; details: ATC6051
How it was run: (§4)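 Killing assay: exponential-phase bacteria suspended in PBS at 10^5–10^6 CFU/ml and preincubated for 1 hour at 37°C. Compound added and exposure lasted 4 hours. Samples were taken, diluted in four ten-fold steps in PBS and plated on agar overnight at 37°C. Colonies were counted manually and averages plotted on a log scale.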

Escherichia coli [8] = assay: Antibacterial activity against Escherichia coli MG1655 at 20 uM after 4 hrs; assay type: functional, organism-based; details: 50 uM, in the assay text read “50 uM” for “20 uM”; how it was run: as §4
[9] = Toxicity against RBC assessed as hemolytic activity at 1 to 2 mM; assay type: cell-based, Erythrocyte; details: red blood cells (RBC); read-out: Activity; how it was run: as §2
[10] = Toxicity against bovine BAEC cells; assay type: cell-based, Bos taurus; details: cattle
How it was run: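 Bovine aortic endothelial cells, passage 4–15, grown in DMEM with 10% FBS. Lipoplexes made with or without DOPE at several charge ratios up to 12 were added in serum-free OptiMem for 2 h at 37°C, then replaced with growth medium. About 20 h later, viability was read as ATP luminescence (CellTiter-Glo, 30 min), normalised to naked plasmid DNA, n = 8.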

| Compound | MIC (Bacillus subtilis [1]; ATC6051, 20 h) [µM] | MIC (Escherichia coli [2]; MG1655, 20 h) [µM] | MHC [3] [µM] | selectivity ratio [4] | selectivity ratio [5] | Activity [6] | MIC (Bacillus subtilis [1]; ATC6051) [µM] | MIC (Escherichia coli [2]) [µM] | Activity (Bacillus subtilis [7]) | Activity (Escherichia coli [8]) | hemolysis at up to 2000 µM [9] [%] | Activity [10] |
| --- | --- | --- | --- | --- | --- | --- | --- | --- | --- | --- | --- | --- |
| C[C@H](CCC(=O)NCCCNCCCCNCCCNC(=O)CC[C@H](C)[C@@H]1CC[C@@H]2[C@@H]3[C@@H](C[C@@H](O)[C@]21C)[C@]1(C)CC[C@H](O)C[C@@H]1C[C@@H]3O)[C@H]1CC[C@H]2[C@@H]3[C@H](O)C[C@@H]4C[C@H](O)CC[C@]4(C)[C@H]3C[C@H](O)[C@]12C | 4 (≈ 3.93 µg/mL) | 16 (≈ 15.7 µg/mL) | 250 | 61 | 15 | Toxic | – | – | – | – | – | – |
| POLYMYXIN B | – | – | – | – | – | – | 1 | 6 | – | – | – | – |
| C[C@H](CCC(=O)NCCCNCCCCNCCCN)[C@H]1CCC2=C3CC[C@@H]4C[C@H](O)CC[C@]4(C)[C@H]3C[C@H](O)[C@@]21C | 28 (≈ 16.1 µg/mL) | 111 (≈ 63.8 µg/mL) | 500 | 18 | 5 | – | – | – | Active | Active | 30 | – |
| C[C@H](CCC(=O)NCCCNCCCCNCCCN)[C@H]1CC[C@H]2[C@@H]3CC=C4C[C@@H](O)CC[C@]4(C)[C@H]3CC[C@]12C | 57 (≈ 31.9 µg/mL) | 115 (≈ 64.3 µg/mL) | 1000 | 18 | 9 | – | – | – | – | – | 30 | Toxic |
| C[C@H](CCC(=O)NCCCNCCCCNCCCN)[C@H]1CC[C@H]2[C@@H]3CC[C@@H]4C[C@H](O)CC[C@]4(C)[C@H]3CC[C@]12C | 57 (≈ 32 µg/mL) | 228 (≈ 128 µg/mL) | 500 | 9 | 2 | – | – | – | Active | Active | 30 | – |
| C[C@H](CCC(=O)NCCCNCCCCNCCCN)[C@H]1CC[C@H]2[C@@H]3[C@H](O)C[C@@H]4C[C@H](O)CC[C@]4(C)[C@H]3C[C@H](O)[C@]12C | > 432 | > 432 | 500 | < 1 | < 1 | – | – | – | – | – | 30 | – |

— ChEMBL document CHEMBL1139239, “A series of cationic sterol lipids with gene transfer and bactericidal activity” (Bioorg Med Chem, 2009)
